Results from ChEMBL document CHEMBL3585285, “Amino Acid Thioester Derivatives: A Highly Promising Scaffold for the Development of Metallo-β-lactamase L1 Inhibitors” (ACS Med Chem Lett, 2015).
In brackets after ≈: the same amount, converted by molar mass. Activity calls are given as the source filed them. The rule behind the calls is not given here.

Legend:
[1] = biological target: Metallo-beta-lactamase type 2 (Bacteroides fragilis) (UniProt P25910); assay: Inhibition of Bacteroides fragilis CcrA overexpressed in Escherichia coli BL21 (DE3) using cefazolin as substrate up to 5 uM incubated for 30 mins prior to testing by UV spectrophotometric analysis
Sequence of Metallo-beta-lactamase type 2 (Bacteroides fragilis) (P25910 whole entry): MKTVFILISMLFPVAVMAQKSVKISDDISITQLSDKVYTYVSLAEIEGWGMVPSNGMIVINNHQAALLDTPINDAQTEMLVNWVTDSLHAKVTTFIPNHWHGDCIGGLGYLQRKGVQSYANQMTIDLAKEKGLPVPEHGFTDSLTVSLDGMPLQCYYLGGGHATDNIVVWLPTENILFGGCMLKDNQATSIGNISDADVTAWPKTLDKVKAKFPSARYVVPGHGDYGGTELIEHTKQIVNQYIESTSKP
Method in brief: (§1)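 Each enzyme (CcrA or NDM-1) was assayed on cefazolin hydrolysis followed at 262 nm. Initial rates were measured in triplicate with or without inhibitor and averaged. IC50 is the concentration causing 50% loss of activity.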

[2] = Inhibition of NDM1 (unknown origin) overexpressed in Escherichia coli BL21 (DE3) using cefazolin as substrate incubated for 30 mins prior to testing by UV spectrophotometric analysis; method in brief: as §1
Escherichia coli [3] = assay: Antibacterial activity against Escherichia coli assessed as imipenem MIC after 12 hrs by macrodilution broth method (reference value: 0.5 ug/ml); format: functional
[4] = Inhibition of NDM1 (unknown origin) overexpressed in Escherichia coli BL21 (DE3) assessed as cefazolin MIC at 16 ug/ml after 12 hrs by macrodilution broth method
Method in brief: (§2)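 MICs of antibiotic were measured with and without inhibitor at a final 16 μg/mL in E. coli BL21(DE3) carrying pMSZ02-CcrA, pET26b-NDM-1, pET26b-ImiS or pET26b-L1, plus plasmid-free BL21(DE3) as a control. Cefazolin was the antibiotic for the CcrA, NDM-1 and L1 strains; imipenem was used for the ImiS strain.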

[5] = biological target: Beta-lactamase L1 (Stenotrophomonas maltophilia) (UniProt P52700); assay: Inhibition of Stenotrophomonas maltophilia L1 overexpressed in Escherichia coli BL21 (DE3) assessed as reduction of cefazolin MIC at 16 ug/ml after 12 hrs by macrodilution broth method relative to cefazolin-treated control; method in brief: as §2
Sequence of Beta-lactamase L1 (Stenotrophomonas maltophilia) (P52700 34-290 limits assumed): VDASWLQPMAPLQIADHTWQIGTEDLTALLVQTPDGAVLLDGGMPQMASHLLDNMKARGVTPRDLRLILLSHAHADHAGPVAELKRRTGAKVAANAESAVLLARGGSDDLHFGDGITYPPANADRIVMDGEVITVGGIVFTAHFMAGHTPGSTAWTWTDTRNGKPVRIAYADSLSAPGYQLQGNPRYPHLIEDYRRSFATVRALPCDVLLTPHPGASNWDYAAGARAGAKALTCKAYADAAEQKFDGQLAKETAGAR

[6] = biological target: Beta-lactamase L1 (Stenotrophomonas maltophilia) (UniProt P52700); assay: Inhibition of Stenotrophomonas maltophilia L1 overexpressed in Escherichia coli BL21 (DE3) assessed as cefazolin MIC at 16 ug/ml after 12 hrs by macrodilution broth method; method in brief: as §2
[7] = system: Aeromonas veronii bv. sobria; assay: Inhibition of Aeromonas veronii bv. sobria ImiS overexpressed in Escherichia coli BL21 (DE3) assessed as imipenem MIC at 16 ug/ml after 12 hrs by macrodilution broth method; method in brief: as §2
Beta-lactamase L1 [8] = biological target: T1, Beta-lactamase L1 (Stenotrophomonas maltophilia, UniProt P52700); assay: Mixed-type inhibition of Stenotrophomonas maltophilia L1 overexpressed in Escherichia coli BL21 (DE3) using cefazolin as substrate incubated for 30 mins prior to testing by Lineweaver-Burk plot analysis
T1 sequence (P52700 whole entry): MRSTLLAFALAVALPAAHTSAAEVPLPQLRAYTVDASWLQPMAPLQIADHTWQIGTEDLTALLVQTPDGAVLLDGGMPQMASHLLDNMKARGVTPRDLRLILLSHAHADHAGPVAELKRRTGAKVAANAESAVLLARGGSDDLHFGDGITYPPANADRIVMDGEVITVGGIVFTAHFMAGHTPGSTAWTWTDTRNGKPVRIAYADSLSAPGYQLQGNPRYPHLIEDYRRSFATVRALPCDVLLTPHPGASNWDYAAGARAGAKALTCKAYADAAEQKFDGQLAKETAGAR

Escherichia coli [9] = assay: Antibacterial activity against Escherichia coli assessed as cefazolin MIC after 12 hrs by macrodilution broth method (reference value: 64 ug/ml); format: functional
Beta-lactamase L1 [10] = biological target: T1, Beta-lactamase L1; assay: Inhibition of Stenotrophomonas maltophilia L1 overexpressed in Escherichia coli BL21 (DE3) using cefazolin as substrate incubated for 30 mins prior to testing by UV spectrophotometric analysis
[11] = Inhibition of Aeromonas veronii bv. sobria ImiS overexpressed in Escherichia coli BL21 (DE3) using imipenem as substrate incubated for 30 mins prior to testing by UV spectrophotometric analysis
Method in brief: (§3)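 ImiS activity measured as imipenem hydrolysis monitored at 300 nm. Initial rates were taken with and without inhibitor, each in triplicate and averaged. IC50 is the inhibitor concentration giving a 50% drop in enzyme activity.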

[12] = biological target: Metallo-beta-lactamase type 2 (Bacteroides fragilis) (UniProt P25910); assay: Inhibition of Bacteroides fragilis CcrA overexpressed in Escherichia coli BL21 (DE3) assessed as cefazolin MIC at 16 ug/ml after 12 hrs by macrodilution broth method; method in brief: as §2
Escherichia coli [13] = assay: Antibacterial activity against Escherichia coli after 12 hrs by macrodilution broth method; format: functional
[14] = system: Aeromonas veronii bv. sobria; assay: Inhibition of Aeromonas veronii bv. sobria ImiS overexpressed in Escherichia coli BL21 (DE3) using imipenem as substrate up to 5 uM incubated for 30 mins prior to testing by UV spectrophotometric analysis; method in brief: as §3
[15] = biological target: Metallo-beta-lactamase type 2 (Bacteroides fragilis, UniProt P25910); assay: Inhibition of Bacteroides fragilis CcrA overexpressed in Escherichia coli BL21 (DE3) using cefazolin as substrate incubated for 30 mins prior to testing by UV spectrophotometric analysis; method in brief: as §1
Sequence of Metallo-beta-lactamase type 2 (P25910 whole entry): as the sequence (P25910 whole entry) above

| Compound | inhibition [1] | IC50 [2] | MIC (Escherichia coli [3]) | MIC [4] | fold change (FC) [5] | MIC [6] | MIC [7] | Ki (Beta-lactamase L1 [8]) | MIC (Escherichia coli [9]) | IC50 (Beta-lactamase L1 [10]) | IC50 [11] | MIC [12] | MIC (Escherichia coli [13]) | inhibition [14] | IC50 [15] |
| --- | --- | --- | --- | --- | --- | --- | --- | --- | --- | --- | --- | --- | --- | --- | --- |
| CC(C)C[C@H](NC(=O)Cc1cccs1)C(=O)SCC(=O)O | inactive | 28.5 µM | 0.5 µg/mL | 4 µg/mL | 4 | 2 µg/mL | 1 µg/mL | 210 nM | 64 µg/mL | 69 nM | 3.6 µM | 4 µg/mL | – | – | – |
| C[C@@H](O)[C@H]1C(=O)N2C(C(=O)O)=C(SCCNC=N)C[C@H]12 [IMIPENEM ANHYDROUS] | – | – | – | – | – | – | – | – | – | – | – | – | 0.5 µg/mL (≈ 1.67 µM) | – | – |
| O=C(O)CSC(=O)[C@H](CO)NC(=O)Cc1cccs1 | inactive | – | 0.5 µg/mL | 8 µg/mL | 2 | 4 µg/mL | 1 µg/mL | 170 nM | 64 µg/mL | 1490 nM | 60.1 µM | 4 µg/mL | – | – | – |
| O=C(O)CSC(=O)[C@H](Cc1c[nH]c2ccccc12)NC(=O)Cc1cccs1 | inactive | – | 0.5 µg/mL | 8 µg/mL | 4 | 2 µg/mL | 2 µg/mL | 170 nM | 64 µg/mL | 290 nM | – | 4 µg/mL | – | inactive | – |
| O=C(O)CSC(=O)[C@@H]1CCCN1C(=O)Cc1cccs1 | inactive | – | 0.5 µg/mL | 8 µg/mL | 4 | 2 µg/mL | 2 µg/mL | 870 nM | 64 µg/mL | 450 nM | – | 4 µg/mL | – | inactive | – |
| Cc1nnc(SCC2=C(C(=O)O)N3C(=O)[C@@H](NC(=O)Cn4cnnn4)[C@H]3SC2)s1 [CEFAZOLIN] | – | – | – | – | – | – | – | – | – | – | – | – | 64 µg/mL (≈ 141 µM) | – | – |
| O=C(O)CSC(=O)[C@H](Cc1ccccc1)NC(=O)Cc1cccs1 | inactive | 36.3 µM | 0.5 µg/mL | 8 µg/mL | 2 | 4 µg/mL | 1 µg/mL | 950 nM | 64 µg/mL | 2900 nM | 65.4 µM | 4 µg/mL | – | – | – |
| CC(C)[C@H](NC(=O)Cc1cccs1)C(=O)SCC(=O)O | – | 12.4 µM | 0.5 µg/mL | 4 µg/mL | 2 | 4 µg/mL | 1 µg/mL | 280 nM | > 64 µg/mL | 450 nM | 18.9 µM | 4 µg/mL | – | – | 38.5 µM |
| C[C@H](NC(=O)Cc1cccs1)C(=O)SCC(=O)O | inactive | 95.7 µM | 0.5 µg/mL | 4 µg/mL | 4 | 2 µg/mL | 1 µg/mL | 410 nM | > 64 µg/mL | 910 nM | 46.3 µM | 4 µg/mL | – | – | – |
| CSCC[C@H](NC(=O)Cc1cccs1)C(=O)SCC(=O)O | – | – | 0.5 µg/mL | 8 µg/mL | 4 | 2 µg/mL | 1 µg/mL | 110 nM | > 64 µg/mL | 18 nM | 13.3 µM | 4 µg/mL | – | – | 123 µM |
| O=C(O)CSC(=O)CNC(=O)Cc1cccs1 | inactive | 28.7 µM | 0.5 µg/mL | 4 µg/mL | 2 | 4 µg/mL | 1 µg/mL | 280 nM | 64 µg/mL | 840 nM | 61.5 µM | 4 µg/mL | – | – | – |
| O=C(O)CSC(=O)[C@H](CCCCNC(=O)Cc1cccs1)NC(=O)Cc1cccs1 | inactive | – | 0.5 µg/mL | 4 µg/mL | 2 | 4 µg/mL | 2 µg/mL | 190 nM | 64 µg/mL | 1080 nM | – | 4 µg/mL | – | inactive | – |
